Screening data: PubChem, several laboratories
SENP8 block-1: human SENP8 protease inhibitors, primary screen, biochemical, fluorescence, Nedd8 protein substrate, uHTS | inhibition, % at 20 µM | AID 602440, 2012 | 360,000 compounds, 0.64% hits | Sentrin-specific protease 8 (Homo sapiens), Q96LD8 | recombinant SENP8; in the data active means inhibition mostly above about 40%, no sharp cut-off; inactive means mostly below about 27%
Target sequence (Q96LD8 whole entry, looked up): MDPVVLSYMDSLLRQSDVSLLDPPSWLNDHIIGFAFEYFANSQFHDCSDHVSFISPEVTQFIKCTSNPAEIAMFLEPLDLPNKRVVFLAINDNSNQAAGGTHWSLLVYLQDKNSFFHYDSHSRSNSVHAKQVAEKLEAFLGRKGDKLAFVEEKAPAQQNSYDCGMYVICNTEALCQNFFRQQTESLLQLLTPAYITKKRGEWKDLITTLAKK
SENP1 inh: human SENP1 catalytic domain inhibitors, primary screen, biochemical, FRET, uHTS. AID 624204, 2012. 360,000 compounds, 0.21% hits. recombinant SENP1 catalytic domain, CyPet-SUMO1-YPet FRET cleavage. inhibition, % at 10 µM. Sentrin-specific protease 1 (Homo sapiens), Q9P0U3;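 active means inhibition at least 30% at 10 µM, raw YFP signal under a set limit, fluorescence ratio 0.5 to 1.5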
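material = recombinant human SENP1 catalytic domain, His6-tagged | quantity = 20 pM enzyme | reagent = 25 nM SUMO1 FRET substrate | compound dosing = 10 µM single point, 0.5% DMSO | timing = 50 min enzyme reaction, room temperature, light-protected | detection = FRET, CFP and YFP emission | control set = no-enzyme low, enzyme-DMSO high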
Platelet DG rel: inhibitors of platelet dense granule secretion, primary screen, cell-based, MLPCN, human platelets | inhibition, %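 (compounds screened at 7.5 µM in platelet-rich plasma)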 | human platelet-rich plasma, SFLLRN dense granule ATP release, luminescence | 300,000 compounds, 0.22% hits | AID 1663, 2009;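 active means mean replicate score, as percent of positive control, at or above 50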
SENP8 block-2: SENP8 protease inhibitors, primary screen, biochemical, luminescence; Sentrin-specific protease 8 (Homo sapiens), Q96LD8; purified SENP8, Z-RLRGG-aminoluciferin cleavage; inhibition, % at 10 µM; 330,000 compounds, 1.2% hits; AID 2540, 2010; in the data active means inhibition above about 50%
SENP6 inh: SENP6 protease inhibitors, primary screen, biochemical, luminescence, uHTS; AID 2599, 2010; Sentrin-specific protease 6 (Homo sapiens), Q9GZR1; 330,000 compounds, 1.8% hits; inhibition, % at 10 µM; Recombinant SENP6 catalytic domain, aminoluciferin luminescence;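 active means inhibition above about 50% at the single tested dose, limit read from the data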
Target sequence (Q9GZR1 628-1112 limits assumed): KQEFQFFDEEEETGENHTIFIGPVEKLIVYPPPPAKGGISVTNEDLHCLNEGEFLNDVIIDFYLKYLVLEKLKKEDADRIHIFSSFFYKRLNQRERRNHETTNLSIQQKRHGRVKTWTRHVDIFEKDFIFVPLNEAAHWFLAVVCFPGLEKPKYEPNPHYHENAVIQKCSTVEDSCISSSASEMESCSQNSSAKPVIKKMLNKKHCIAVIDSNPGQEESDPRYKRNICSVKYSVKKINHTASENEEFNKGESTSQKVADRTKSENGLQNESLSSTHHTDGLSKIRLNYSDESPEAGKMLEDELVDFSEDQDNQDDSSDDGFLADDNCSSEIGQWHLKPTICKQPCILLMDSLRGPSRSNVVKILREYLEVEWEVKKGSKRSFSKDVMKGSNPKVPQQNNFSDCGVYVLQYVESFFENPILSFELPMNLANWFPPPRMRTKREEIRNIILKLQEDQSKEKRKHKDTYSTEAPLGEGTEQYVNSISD
SENP7 inh: SENP7 protease inhibitors, primary screen, biochemical, luminescence, uHTS; Sentrin-specific protease 7 (Homo sapiens), Q9BQF6; recombinant SENP7, Z-RLRGG-aminoluciferin luminescence, 40 min; inhibition, % at 5 µM; 330,000 compounds, 1.5% hits; AID 434973, 2010;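 active means inhibition above about 50% at the single test dose, limit read from the data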
Of the large screens only hits and unclear results are named; the others gave an inactive call; ! = not active in a repeat. Shown are actives, neighbours in structure and some others; about 2.6% of the full set was active somewhere.

O=C(CCc1ccccc1)Nc1nncs1	Platelet DG rel 58.9
COc1ccccc1C1N=C(c2ccccc2C)NO1 (stereo not drawn)	SENP8 block-2 75, SENP6 inh 83, SENP7 inh 78
O=C1OCCC1=COCCOC=C1CCOC1=O	none (no result: Platelet DG rel, SENP8 block-2, SENP6 inh, SENP7 inh)
O=c1[nH]cncc1OCc1ccccc1	none (no result: Platelet DG rel, SENP8 block-2, SENP6 inh, SENP7 inh)
CC12CCC(/C(=C/NNc3ccc([N+](=O)[O-])cc3[N+](=O)[O-])C1=O)C2(C)C (stereo not drawn)	SENP8 block-1 30 (no result: Platelet DG rel, SENP8 block-2, SENP6 inh, SENP7 inh)
c1ccc2sc(SCc3ccc(-c4nnco4)cc3)nc2c1	SENP8 block-2 89, SENP6 inh 96, SENP7 inh 89
Cc1occc1-c1nnc(SCC(=O)N2CCc3ccccc32)o1	none
CC(C)Oc1ccc(CNC(=O)c2ccc3c(c2)N(C)CCS3)cc1	Platelet DG rel 57
CC(=O)OCC(=O)Nc1ccc([N+](=O)[O-])cc1Cl	none
O=C(Nc1cccc2nsnc12)c1cccs1	SENP6 inh 58!, SENP7 inh 50!
C=CCn1c(O)c(N=NC(=S)Nc2cccc(C)c2)c2ccccc21	SENP8 block-1 42.5
C=CCOc1ccc(/C=C2\SC(=S)N(C(C(=O)O)c3ccccc3)C2=O)cc1 (stereo not drawn)	SENP8 block-1 41.5 (no result: SENP8 block-2, SENP6 inh, SENP7 inh)
CCOc1ccc2nc3cc(NCc4ccc(OC)cc4)ccc3c(N)c2c1	SENP6 inh 51
CCN1/C(=C/c2ccc3cc(C)ccc3[n+]2C)Sc2ccc3sccc3c21	SENP1 inh 44.1 (no result: Platelet DG rel, SENP8 block-2, SENP6 inh, SENP7 inh)
CC1(C)Cc2c(c(-c3ccco3)nc3sc4c(NCCN5CCOCC5)ncnc4c23)CO1	none
CCOC(=O)CNS(=O)(=O)c1cc(-c2n[nH]c(=O)c3ccccc23)ccc1C	Platelet DG rel 51 (no result: SENP8 block-2, SENP6 inh, SENP7 inh)
OC(c1ccccc1)c1nc(-c2cc3ccccc3o2)cs1 (stereo not drawn)	none (no result: Platelet DG rel, SENP8 block-2, SENP6 inh, SENP7 inh)
CN1/C(=C/c2cc[n+](C)c3ccccc23)C=Cc2ccccc21	SENP8 block-1 58 (no result: Platelet DG rel, SENP8 block-2, SENP6 inh, SENP7 inh)
COc1ccc(C(=O)N2CCCC(c3nc(-c4ccc(OC)c(OC)c4)no3)C2)c(OC)c1 (stereo not drawn)	Platelet DG rel 50
COc1cc(/C=C2\SC(=O)N(Cc3ccc(Cl)cc3)C2=O)cc([N+](=O)[O-])c1O	none (no result: Platelet DG rel, SENP8 block-2, SENP6 inh, SENP7 inh)
O=[N+]([O-])c1cc(C(F)(F)F)ccc1N1CCN(S(=O)(=O)c2ccc3ccccc3c2)CC1	SENP8 block-1 40
CC1=NN(c2ccccc2)C(=O)C1N=Nc1ccc(S(N)(=O)=O)cc1 (stereo not drawn)	SENP8 block-1 52.1
COc1ccc(Cl)cc1C(=O)NNC(=O)c1ccncc1	none
COc1ccc(N2CCN(CCNC(=O)CCCn3c(=O)[nH]c4cc(Cl)ccc4c3=O)CC2)cc1	SENP8 block-1 53
Cc1noc(C)c1S(=O)(=O)N(C)C[C@H]1OCCCC[C@H](C)Oc2ccc(NC(=O)CCCN(C)C)cc2C(=O)N([C@H](C)CO)C[C@@H]1C	none (no result: Platelet DG rel, SENP8 block-2, SENP6 inh, SENP7 inh)
Cc1ccccc1NC(=O)c1ccc2ccccc2c1	none
CCc1nc2ccc(C(=O)NCC3CCCCC3)cn2c1N(C)C(=O)c1cccc(OC)c1	none (no result: Platelet DG rel, SENP8 block-2, SENP6 inh, SENP7 inh)
CCc1nc2ccc(C(=O)N(C)CCCN(C)C)cn2c1N(C)Cc1cc2ccccc2s1	none (no result: Platelet DG rel, SENP8 block-2, SENP6 inh, SENP7 inh)
CCc1ccc2nc(SCC(=O)N3CC(=O)Nc4ccccc43)c(C#N)cc2c1	SENP1 inh 32 (no result: Platelet DG rel)
Cn1c(=O)[nH]c(=O)c2c1nc(N1CCCCCC1)n2CC(N)=O	Platelet DG rel 70
O=C1C(=O)c2ccc(-c3ccccc3)cc2-c2ccccc21	SENP8 block-1 100, SENP8 block-2 58, SENP6 inh 89, SENP7 inh 91
COc1cc2c(cc1OC)-c1cc(Nc3cccc(F)c3)nc(=O)n1CC2	Platelet DG rel 71
Nc1ccc2c(c1)C(=O)C(=O)c1ccccc1-2	SENP8 block-1 142, SENP8 block-2 97, SENP6 inh 89, SENP7 inh 98
O=c1[nH]c(S)c(/C=C2\C=Nc3ccccc32)s1	SENP8 block-1 52
CCN(CC)C(=O)[C@H]1C[C@H](CC(=O)NCCC2=CCCCC2)C(=O)N2CCc3c([nH]c4ccc(Cl)cc34)[C@]12C	none (no result: Platelet DG rel, SENP8 block-2, SENP6 inh)
COc1ccc(OC)c(Nc2nc(-c3sc(NC(=O)c4ccccc4)nc3C)cs2)c1	SENP8 block-2 52, SENP6 inh 67, SENP7 inh 53 (no result: SENP8 block-1, SENP1 inh)
O/C=c1\ccc2cccc3nc(C(F)(F)F)nc1c23	SENP8 block-1 46
O=C(COC(=O)c1ccc2ncsc2c1)NCc1ccccc1Cl	none (no result: Platelet DG rel)
CCCCNC(=S)Nc1cc([N+](=O)[O-])ccc1C	none
COc1ncnc2c1ncn2CCCNC1CCN(Cc2ccccc2)CC1	none (no result: Platelet DG rel, SENP8 block-2, SENP6 inh, SENP7 inh)
O=c1oc(CCCO)cc2ccc(Br)cc12	none (no result: Platelet DG rel)
O=C(Nc1ccc([N+](=O)[O-])cn1)c1ccc2c(c1)OCO2	SENP7 inh 67.4
O=C(COC(=O)c1cccc(S(=O)(=O)N2CCc3ccccc3C2)c1)NCc1ccco1	none
COc1ccc(NC(=O)C2CCCN(C(=O)c3ccc(Cl)cc3)C2)cc1Cl (stereo not drawn)	none (no result: Platelet DG rel)
CC(=O)Nc1ccc(-c2cn3cc(C)ccc3n2)cc1	none
Cc1cc2nc(N3C(=O)CNC3=S)sc2cc1C	SENP8 block-2 95.0, SENP6 inh 95.1, SENP7 inh 95.6
CCOC(=O)/C(N=Nc1ccc(F)cc1)=C(/O)c1ccc([N+](=O)[O-])cc1	SENP8 block-1 43
Nc1nc(SCC(=O)N2CCCC2)[nH]c(=O)c1NC(=O)c1cccs1	none
COc1ccc(C(=O)N2CCCC2(C#N)c2ccccc2)cc1[N+](=O)[O-] (stereo not drawn)	none
Cn1cc(Cl)c(C(=O)Nc2nc3ccc([N+](=O)[O-])cc3s2)n1	SENP8 block-2 58.0, SENP6 inh 65.4, SENP7 inh 89.6
Oc1ccc(/C=N/N2CCOCC2)c(O)c1O	SENP8 block-1 63
CCOC(=O)[C@]12CCCC=C1N(CCc1ccc(OC)c(OC)c1)C(=O)[C@H](CC(=O)N1CCSCC1)C2	none (no result: Platelet DG rel, SENP8 block-2, SENP6 inh, SENP7 inh)
N#C/C(=N/Nc1ccc(OC(F)(F)F)cc1)C(N)=S	SENP8 block-1 46.1, SENP6 inh 79.2
Cc1cnc(C(=O)NC(C)CCc2ccccc2)cn1 (stereo not drawn)	none
c1cnc2nc(-c3ccc4c(c3)OCO4)cn2c1	none
COc1cccc(N=Nc2ccc3cccnc3c2O)c1	SENP8 block-2 84, SENP6 inh 90, SENP7 inh 79
CCOc1ccc(OCc2cccc(C(=O)N3CCCC3)c2)cc1	none
